Assay results reported in ChEMBL document CHEMBL1132302, “Identification of pharmacokinetically stable 3, 10-dibromo-8-chlorobenzocycloheptapyridine farnesyl protein transferase inhibitors with potent enzyme and cellular activities” (J Med Chem, 1999).

Experiments:
[1] = (§1) Half life was administered by using 20%aqueous hydroxypropyl-beta-cyclodextrin (HPbetaCD) as vehicle to nude mice at a dose of 25mpk,; type: ADME, organism-based; conditions: mouse, in vivo, 25 mg/kg
[2] = (§2) Area under curve was determined using 20%aqueous hydroxypropyl-beta-cyclodextrin (HPbetaCD) as vehicle. Compound was administered intravenously to nude mice at a dose of 25 mg/kg; type: ADME, organism-based; design: dose 25 mg/kg, route intravenous; conditions: mouse, in vivo, iv
Procedure, shortened: (§3)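 Nude mice were dosed at 25 mpk, intravenously or orally as the line states, in 20% aqueous hydroxypropyl-β-cyclodextrin or 0.4% aqueous methyl cellulose. Serum was sampled over 24 h. Each time point came from sera of different animals.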

[3] = molecular target: T1, Protein farnesyltransferase (Homo sapiens, UniProt P49354+P49356); experiment: Effect on Ras processing in Cos-1 monkey kidney cells expressing either H-Ras-Val 12-CVLS or H-Ras-Val12.; type: functional, cell-based, Cercopithecidae
Procedure, shortened: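 Ras processing was tested in Cos-1 monkey kidney cells transiently expressing H-Ras-Val12-CVLS or H-Ras-Val12. IC50 values are single-point determinations.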

[4] = (§4) Bioavailability in mouse (nude) using 20% aqueous hydroxypropyl-beta-cyclodextrin (HPbetaCD) as vehicle 25 mg/kg; type: ADME, organism-based; conditions: nude, in vivo
[5] = tested on: NIH-3T3 (Mus musculus); experiment: inhibition of tumor colony formation in soft agar
[6] = Area under curve was determined using 20%aqueous hydroxypropyl-beta-cyclodextrin (HPbetaCD) as vehicle. Compound was administered orally to nude mice at a dose of 25 mg/kg (Run time = 7 hr); type: ADME, organism-based; design: dose 25 mg/kg, route oral; conditions: mouse, in vivo, po
Procedure, shortened: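 Nude mice received 25 mpk in 20% aqueous hydroxypropyl-β-cyclodextrin, by the route the line gives. Serum was collected over a shortened 7-h run rather than 24 h. Each time point used sera from different animals.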

[7] = Maximum concentration (Cmax) using 20%aqueous hydroxypropyl-beta-cyclodextrin (HPbetaCD) as vehicle. compound was administered orally to nude mice at a dose of 25 mg/kg; type: ADME, organism-based; design: dose 25 mg/kg, route oral; conditions: mouse, in vivo, po; procedure, shortened: as §3
[8] = Maximum concentration (Cmax) using 20%aqueous hydroxypropyl-beta-cyclodextrin (HPbetaCD) as vehicle. compound was administered intravenously to nude mice at a dose of 25 mg/kg; type: ADME, organism-based; design: dose 25 mg/kg, route intravenous; conditions: mouse, in vivo, iv; procedure, shortened: as §3
[9] = Area under curve was determined using 0.4% Methyl cellulose (MC) as vehicle. Compound was administered orally to nude mice at a dose of 25 mg/kg; type: ADME, organism-based; design: dose 25 mg/kg, route oral; conditions: mouse, in vivo, po; procedure, shortened: as §3
[10] = Area under curve was determined using 0.4% Methyl cellulose (MC) as vehicle. Compound was administered intravenously to nude mice at a dose of 25 mg/kg; type: ADME, organism-based; design: dose 25 mg/kg, route intravenous; conditions: mouse, in vivo, iv; procedure, shortened: as §3
[11] = Maximum concentration (Cmax) using 0.4% Methyl cellulose (MC) as vehicle. compound was administered intravenously to nude mice at a dose of 25 mg/kg; type: ADME, organism-based; design: dose 25 mg/kg, route intravenous; conditions: mouse, in vivo, iv; procedure, shortened: as §3
[12] = Maximum concentration (Cmax) using 0.4% Methyl cellulose (MC) as vehicle. compound was administered orally to nude mice at a dose of 25 mg/kg; type: ADME, organism-based; design: dose 25 mg/kg, route oral; conditions: mouse, in vivo, po; procedure, shortened: as §3
[13] = (§5) Area under curve was determined using 20%aqueous hydroxypropyl-beta-cyclodextrin (HPbetaCD) as vehicle. Compound was administered orally to nude mice at a dose of 25 mg/kg; type: ADME, organism-based; design: dose 25 mg/kg, route oral; conditions: mouse, in vivo, po; procedure, shortened: as §3
[14] = Bioavailability in mouse (nude) (dose 0.4% Methylcellulose (MC) as vehicle 25 mg/kg); type: ADME, organism-based; conditions: in vivo
[15] = Half life was administered by using 0.4% Methyl cellulose (MC) as vehicle to nude mice at a dose of 25mpk; conditions: mouse, in vivo, 25 mg/kg
[16] = tested on: NIH-3T3 (Mus musculus); experiment: Inhibition of tumor colony formation in soft agar
[17] = as §2; type: organism-based; design: dose 25 mg/kg; procedure, shortened: as §3
[18] = as §1; type: organism-based
[19] = tested on: Mus musculus; experiment: as §4; type: organism-based
[20] = as §5; type: organism-based; design: dose 25 mg/kg; procedure, shortened: as §3
[21] = molecular target: T1, Protein farnesyltransferase; experiment: Inhibition of [3H]FPP incorporation into His6-H-Ras-CVLS by farnesyl transferase; type: protein-complex assay
[22] = molecular target: T1, Protein farnesyltransferase; experiment: Inhibitory activity against Hras Farnesyltransferase (FPT).; type: protein-complex assay

half-life [1]	AUC [2]	IC50 [3]	bioavailability [4]	Cmax [7]	Cmax [8]	Compound	IC50 [5]	further results
1.04 h	7530 ng·h/mL	10 nM	30%	3.2 µM	26.3 µM	CN(C)C(=O)C(=O)N1CCC(CC(=O)N2CCC([C@H]3c4ncc(Br)cc4CCc4cc(Cl)cc(Br)c43)CC2)CC1	120 nM	AUC at 7 h [6]: 2260 ng·h/mL
1.2 h	13700 ng·h/mL	–	115%	9.81 µM	19.8 µM	O=C(CC1CCN(C(=O)c2cc[n+]([O-])cc2)CC1)N1CCC([C@H]2c3ncc(Br)cc3CCc3cc(Cl)cc(Br)c32)CC1	–	AUC [9]: 2000 ng·h/mL; AUC [10]: 13700 ng·h/mL; Cmax [11]: 19.8 µM; Cmax [12]: 1.07 µM; AUC [13]: 15700 ng·h/mL; bioavailability [14]: 14.6%
–	–	< 10 nM	–	–	–	N#CCC(=O)N1CCC(CC(=O)N2CCC([C@H]3c4ncc(Br)cc4CCc4cc(Cl)cc(Br)c43)CC2)CC1	–	AUC [9]: 350 ng·h/mL; AUC [10]: 4090 ng·h/mL; Cmax [11]: 23.4 µM; half-life [15]: 0.76 h; Cmax [12]: 0.33 µM; IC50 [16]: 120 nM; bioavailability [14]: 8.6%
–	–	–	–	1.3 µM	30 µM	CS(=O)(=O)N1CCC(CC(=O)N2CCC([C@H]3c4ncc(Br)cc4CCc4cc(Cl)cc(Br)c43)CC2)CC1	–	AUC [17]: 9520 ng·h/mL; T1/2 [18]: 0.53 h; bioavailability [19]: 10%; AUC [20]: 950 ng·h/mL
–	–	25 nM	–	–	–	O=C(CC1CCN(CC(=O)N2CCOCC2)CC1)N1CCC([C@H]2c3ncc(Br)cc3CCc3cc(Cl)cc(Br)c32)CC1	100 nM	IC50 [21]: 5.3 nM
–	–	–	–	3.6 µM	30 µM	NS(=O)(=O)N1CCC(CC(=O)N2CCC([C@H]3c4ncc(Br)cc4CCc4cc(Cl)cc(Br)c43)CC2)CC1	200 nM	AUC [17]: 26100 ng·h/mL; T1/2 [18]: 1.5 h; bioavailability [19]: 22%; AUC [20]: 5600 ng·h/mL
–	–	–	–	–	–	O=C(CC1CCN(S(=O)(=O)c2ccccc2)CC1)N1CCC([C@H]2c3ncc(Br)cc3CCc3cc(Cl)cc(Br)c32)CC1	–	IC50 [22]: 76.1 nM
–	–	350 nM	–	–	–	O=C(CC1CCN(S(=O)(=O)Cc2ccccc2)CC1)N1CCC([C@H]2c3ncc(Br)cc3CCc3cc(Cl)cc(Br)c32)CC1	–	IC50 [22]: 17.1 nM
–	–	–	–	–	–	O=C(O)CNC(=O)N1CCC(CC(=O)N2CCC([C@H]3c4ncc(Br)cc4CCc4cc(Cl)cc(Br)c43)CC2)CC1	> 500 nM	–
–	–	21 nM	–	–	–	NC(=O)c1cncc(C(=O)N2CCC(CC(=O)N3CCC([C@H]4c5ncc(Br)cc5CCc5cc(Cl)cc(Br)c54)CC3)CC2)c1	500 nM	IC50 [22]: 2.2 nM
4 h	20300 ng·h/mL	6 nM	60.2%	1.94 µM	30 µM	NC(=O)CN1CCC(CC(=O)N2CCC([C@H]3c4ncc(Br)cc4CCc4cc(Cl)cc(Br)c43)CC2)CC1	70 nM	AUC [13]: 12200 ng·h/mL; IC50 [21]: 2.1 nM

Compound	half-life [1]	AUC [2]	IC50 [3]	bioavailability [4]	Cmax [7]	Cmax [8]	IC50 [5]	further results
NC(=O)N1CCC(CC(=O)N2CCC([C@H]3c4ncc(Br)cc4CCc4cc(Cl)cc(Br)c43)CC2)CC1 [LONAFARNIB]	1.4 h	31800 ng·h/mL	–	75.8%	8.84 µM	20 µM	75 nM	AUC [9]: 41400 ng·h/mL; Cmax [12]: 16.6 µM; AUC [13]: 24100 ng·h/mL
